According to ChEMBL document CHEMBL2396602, “Discovery of N-(4'-(indol-2-yl)phenyl)sulfonamides as novel inhibitors of HCV replication” (Bioorg Med Chem Lett, 2013):
The source made the active and inactive calls. The calls are words filed in the database; no cut-off is given here.

What was measured:
[1] = Cytotoxicity against human HuH7 cells after 2 days by MTS assay; type: cell-based, Huh-7
Summary of the method: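 MTS cell proliferation assay run in parallel with the luciferase replicon assay in the same genotype 1b replicon-bearing Huh7 cells (5000 cells/well, 0.5% DMSO final, 37 °C); CC50 derived.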

Hepatitis C virus [2] = assay: Antiviral activity against Hepatitis C virus genotype 1b infected in human HuH7 cells assessed as inhibition of viral replication after 2 days by luciferase reporter gene assay; type: functional, organism-based, Hepacivirus hominis; conditions: Huh-7, 48 h
Summary of the method: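 Huh7 cells carrying a genotype 1b bicistronic HCV replicon plated at 5000 cells/well, kept subconfluent; compound added at 0.5% DMSO final, incubated at 37 °C; luciferase read after 2 days; EC50 from dose response.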

Hepacivirus hominis = assay: Inhibition of HCV protease up to 10 uM
Rattus norvegicus [3] = assay: Oral bioavailability in Sprague-Dawley rat at 3 mg/kg; type: ADME, organism-based; conditions: in vivo
Summary of the method: (§1)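 Female Sprague–Dawley rats dosed with compound in PEG-300 solution, 3 mg/kg orally or 1 mg/kg intravenously; pharmacokinetic parameters derived from plasma exposure after each route.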

[4] = Cmax in Sprague-Dawley rat at 3 mg/kg, po; type: ADME, organism-based; set-up: dose 3 mg/kg, route oral; conditions: in vivo; summary of the method: as §1
Rattus norvegicus [5] = assay: AUC (0 to infinity) in Sprague-Dawley rat at 3 mg/kg, po; type: ADME, organism-based, Plasma; set-up: dose 3 mg/kg, route oral, time infinity; conditions: in vivo; summary of the method: as §1
[6] = Volume of distribution at steady state in Sprague-Dawley rat at 1 mg/kg, iv; type: ADME, organism-based; set-up: dose 1 mg/kg, route intravenous; conditions: in vivo, read-out: Vdss; summary of the method: as §1
[7] = Half life in Sprague-Dawley rat at 1 mg/kg, iv; type: ADME, organism-based; set-up: dose 1 mg/kg, route intravenous; conditions: in vivo; summary of the method: as §1
[8] = Intrinsic clearance in human liver microsomes at 1 uM by LC/MS analysis; type: ADME, Microsome; conditions: read-out: CLH
Summary of the method: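 Compound at 1 µM incubated with human liver microsomes (0.5 mg/mL protein) for 0, 10, 20, 30 and 60 min with 1 mM EDTA, 3 mM MgCl2, 1.3 mM NADP, 3.3 mM D-glucose-6-phosphate and 1 unit/mL glucose-6-phosphate dehydrogenase.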

Hepatitis C virus [9] = assay: Antiviral activity against Hepatitis C virus genotype 1b infected in human HuH7 cells assessed as reduction in HCV RNA after 3 days by RT-PCR analysis; type: functional, organism-based, Hepacivirus hominis; conditions: Huh-7, 72 h
Summary of the method: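 Huh7 cells with a genotype 1b monocistronic replicon seeded at 5000 cells/well; compound at 0.5% DMSO final, 37 °C; cells harvested 3 days after dosing; replicon RNA measured by real-time RT-PCR, normalised to GAPDH RNA.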

[10] = Selectivity index, ratio of CC50 for human HuH7 cells to EC50 for Hepatitis C virus subtype 1b; type: toxicity, cell-based, Huh-7; conditions: read-out: Ratio CC50/EC50
Summary of the method: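 Ratio of CC50 from the MTS assay to EC50 from the luciferase assay, both in genotype 1b bicistronic replicon Huh7 cells run in parallel.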

SMILES | EC50 (Hepatitis C virus [2]) | CC50 at 48 h [1] | also measured
CCn1c(-c2ccc(NS(=O)(=O)CC)cc2)c(C#N)c2ccc(CO)cc21 | 3.5 µM | 60 µM | –
CCn1c(-c2ccc([S+](C)[O-])cc2)c(C#N)c2ccc(OC)cc21 (configuration not stated) | 4 µM | 52 µM | –
CCn1c(-c2ccc(NS(=O)(=O)CC)cc2)c(C#N)c2cc(OC)c(OC)cc21 | 4 µM | > 100 µM | –
CCn1c(-c2ccc(OC)cc2)c(C#N)c2ccc(OC)cc21 | 4.1 µM | > 100 µM | –
N#Cc1c(-c2ccc(NS(=O)(=O)C3CC3)cc2)n(CC2CC2)c2cc(OC(F)F)ccc12 | 0.17 µM | 25 µM | inhibition (Hepacivirus hominis): inactive; F (Rattus norvegicus [3]): 58%; Cmax [4]: 770 ng/mL; AUC (Rattus norvegicus [5]): 6.8 µM·h; Vd [6]: 2.2 L/kg; half-life [7]: 6.3 h; CLint scaled at 1 µM [8]: < 1 mL/min/kg; EC50 (Hepatitis C virus [9]): 0.18 µM; selectivity ratio [10]: 147
COc1ccc(-n2cc([N+](=O)[O-])c3ccc(OC)cc32)cc1 | 50 µM | – | –
CCS(=O)(=O)Nc1ccc(-c2c(C#N)c3ccc(OC(F)F)cc3n2CC2CC2)cc1 | 0.3 µM | 13 µM | –
CCn1c(-c2ccc(NS(=O)(=O)C(C)C)cc2)c(C#N)c2ccc(OC(F)F)cc21 | 0.12 µM | 19 µM | –
CCn1c(-c2ccc(NS(=O)(=O)CC)cc2)c(C#N)c2c(Cl)cccc21 | 3.5 µM | 55 µM | –
CCn1c(-c2ccc(NS(=O)(=O)CC)cc2)c(C#N)c2ccc(OC)cc21 | 0.47 µM | 62 µM | selectivity ratio [10]: > 130
CCn1c(-c2ccc(OC)cc2)c([N+](=O)[O-])c2ccc(OC)cc21 | > 51 µM | – | –
CCCn1c(-c2ccc(NS(=O)(=O)C3CC3)cc2)c(C#N)c2ccc(OC(F)F)cc21 | 0.25 µM | > 100 µM | –
CCn1c(-c2ccc(C(N)=O)cc2)c(C#N)c2ccc(OC)cc21 | 7.8 µM | > 100 µM | –
CC(C)S(=O)(=O)Nc1ccc(-c2c(C#N)c3ccc(OC(F)F)cc3n2CC2CC2)cc1 | – | 22 µM | –
CCn1c(-c2ccc(NS(=O)(=O)C3CC3)cc2)c(C#N)c2ccc(OC(F)F)cc21 | 0.1 µM | 23 µM | –
CCn1c(-c2ccc(NS(=O)(=O)CC)cc2)c(C#N)c2ccc(OC(F)(F)F)cc21 | 0.17 µM | 24 µM | selectivity ratio [10]: 141
CCn1c(-c2ccc(NS(=O)(=O)CC)cc2)c(C#N)c2ccccc21 | 9 µM | 40 µM | –
CCn1c(-c2ccc(NS(=O)(=O)CC)cc2)c(C#N)c2ccc(CN3CCOCC3)cc21 | 3 µM | 35 µM | –
CCn1c(-c2ccc(NS(=O)(=O)CC)cc2)c(C#N)c2ccc(C(F)(F)F)cc21 | 0.36 µM | 18 µM | selectivity ratio [10]: 50
CCn1c(-c2ccc(NC(=O)c3ccccc3)cc2)c(C#N)c2ccc(OC)cc21 | > 100 µM | > 100 µM | –

Second part, led by results:

EC50 (Hepatitis C virus [2]) | SMILES | CC50 at 48 h [1] | also measured
2.6 µM | CCn1c(-c2ccc(S(C)(=O)=O)cc2)c(C#N)c2ccc(OC)cc21 | 42 µM | –
2 µM | CCn1c(-c2ccc(N3CCCS3(=O)=O)cc2)c(C#N)c2ccc(OC)cc21 | > 50 µM | –
3 µM | CCOc1ccc(-c2c(C#N)c3ccc(OC)cc3n2CC)cc1 | > 100 µM | –
0.53 µM | CCOc1ccc2c(C#N)c(-c3ccc(NS(=O)(=O)CC)cc3)n(CC)c2c1 | 42 µM | –
9 µM | CCn1c(-c2ccc(NS(=O)(=O)CC)cc2)c(C#N)c2ccc(C(N)=O)cc21 | 55 µM | –
7.7 µM | CCn1c(-c2ccc(N)cc2)c(C#N)c2ccc(OC)cc21 | 100 µM | –
7.5 µM | CCn1c(-c2ccc(NS(=O)(=O)CC)cc2)c(C#N)c2cc(Cl)ccc21 | 40 µM | –
1.3 µM | CCn1c(-c2ccc(NC(C)=O)cc2)c(C#N)c2ccc(OC)cc21 | 89 µM | –
> 11 µM | CCn1c(-c2ccc(NS(=O)(=O)CC)cc2)c(C#N)c2ccc(C(=O)O)cc21 | > 100 µM | –
0.59 µM | CCn1c(-c2ccc(NS(=O)(=O)CC)cc2)c(C#N)c2cc(F)ccc21 | 39 µM | –
6.1 µM | CCn1c(-c2ccc(O)cc2)c(C#N)c2ccc(OC)cc21 | 50 µM | –
5 µM | CCn1c(-c2ccc(NS(=O)(=O)CC)cc2)c(C#N)c2ccc(COC)cc21 | > 100 µM | –
0.22 µM | CCCS(=O)(=O)Nc1ccc(-c2c(C#N)c3ccc(OC(F)F)cc3n2CC)cc1 | 26 µM | –
0.29 µM | CCn1c(-c2ccc(NS(=O)(=O)CC)cc2)c(C#N)c2ccc(OC(F)F)cc21 | 20 µM | selectivity ratio [10]: 69
0.59 µM | CCn1c(-c2ccc(NS(=O)(=O)CC)cc2)c(C#N)c2ccc(OCCF)cc21 | 39 µM | selectivity ratio [10]: 66
7.4 µM | CCn1c(-c2ccc(NS(=O)(=O)C(C)C)cc2)c(C#N)c2cc(OC)ccc21 | 36 µM | –
0.9 µM | CCn1c(-c2ccc(N3CCNS3(=O)=O)cc2)c(C#N)c2ccc(OC)cc21 | 30 µM | –
0.65 µM | CCn1c(-c2ccc(NS(=O)(=O)C(C)C)cc2)c(C#N)c2ccc(OC)cc21 | 70 µM | –
1.3 µM | CCOC(=O)Nc1ccc(-c2c(C#N)c3ccc(OC)cc3n2CC)cc1 | 41 µM | –
0.19 µM | N#Cc1c(-c2ccc(NS(=O)(=O)C3CC3)cc2)n(C2CCC2)c2cc(OC(F)F)ccc12 | 20 µM | –
2 µM | CCn1c(-c2ccc(NS(=O)(=O)CC)cc2)c(C#N)c2ccc(O)cc21 | 55 µM | –
0.075 µM | CC(C)n1c(-c2ccc(NS(=O)(=O)C3CC3)cc2)c(C#N)c2ccc(OC(F)F)cc21 | 13 µM | –
0.2 µM | CCS(=O)(=O)Nc1ccc(-c2c(C#N)c3ccc(OC(F)F)cc3n2C(C)C)cc1 | 12 µM | –
